Measurements taken from ChEMBL document CHEMBL1127455, “8-Azaxanthine derivatives as antagonists of adenosine receptors” (J Med Chem, 1994).

Tests used:
[1] = biological target: Adenosine receptor A2a (Bos taurus); assay: Affinity to A2 adenosine receptor was measured by the displacement of [3H]-CGS- 21680 in bovine brain striatal membrane
[2] = organism: Bos taurus; assay: Ratio between the Ki values of A2 and A1 receptors
[3] = biological target: T1, Adenosine receptor A1 (Bos taurus, UniProt P28190); assay: Affinity to A1 adenosine receptor was measured by the displacement of […] in bovine brain cortical membrane; assay type: cell membranes
T1 sequence (P28190 whole entry): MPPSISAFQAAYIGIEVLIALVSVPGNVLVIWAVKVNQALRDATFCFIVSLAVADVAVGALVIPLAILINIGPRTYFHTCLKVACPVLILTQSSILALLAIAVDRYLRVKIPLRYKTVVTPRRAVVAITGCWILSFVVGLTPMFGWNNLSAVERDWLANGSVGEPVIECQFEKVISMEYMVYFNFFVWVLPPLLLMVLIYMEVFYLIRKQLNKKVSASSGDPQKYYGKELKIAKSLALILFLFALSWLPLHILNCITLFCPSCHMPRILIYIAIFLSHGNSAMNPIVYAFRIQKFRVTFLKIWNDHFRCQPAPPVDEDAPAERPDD
In short: (§1)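 Bovine cerebral cortex was homogenized in ice-cold 0.32 M sucrose with protease inhibitors and spun at 1000g, then 48000g, at 4 °C. The pellet was treated with adenosine deaminase (2 units/mL) at 37 °C for 60 min. Membranes (0.2-0.3 mg protein) were incubated in triplicate with about 1.2 nM [³H]CHA in Tris-HCl pH 7.7 with MgCl₂ at 25 °C for 45 min. Nonspecific binding was defined with 50 μM R-PIA. Binding was ended by GF/C filtration. Compounds were added in DMSO (2% solvent), up to 30 μM. IC50 was read from semilog plots, and Ki was derived using Kd 10.5 nM.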

[4] = test system: Adenosine A2 receptor (Bos taurus); assay: Displacement of [3H]-CGS- 21680 from A2 adenosine receptor in bovine brain striatal membrane at […]; settings: Striatum
[5] = biological target: T1, Adenosine receptor A1; assay: Affinity for A1 adenosine receptor by displacement of […] in bovine brain cortical membrane; d= Inactive at highest tested concentration 30 uM; assay type: tissue-based
In short: as §1

## Cn1c(=O)c2nn(C3CCCCC3)nc2n(C)c1=O
[1]
  Ki: 250 µM
[2]
  Ratio: 6.9
[3]
  Ki: 36 µM

## CCCn1c(=O)c2nn(C3CCCCC3O)nc2n(CCC)c1=O (centres undefined)
[3]
  Ki: 1.4 µM
[4]
  inhibition: 20%

## Cn1c(=O)c2nn(-c3ccc(Cl)cc3N)nc2n(C)c1=O
[3]
  Ki: 24 µM

## Cn1c(=O)c2c(nnn2C2CC3CCC2C3)n(C)c1=O (centres undefined)
[1]
  Ki: 4.5 µM
[2]
  Ratio: 0.25
[3]
  Ki: 18 µM

## CCCn1c(=O)c2c(nnn2C2CCCC2)n(CCC)c1=O
[1]
  Ki: 10 µM
[2]
  Ratio: 29
[3]
  Ki: 0.34 µM

## Cn1c(=O)c2c(nnn2C2CCCC2)n(C)c1=O
[1]
  Ki: 292 µM
[2]
  Ratio: 26
[3]
  Ki: 11 µM

## Cn1c(=O)c2nn(C3CCCCC3O)nc2n(C)c1=O (centres undefined)
[5]
  Ki: Not Active

## CCCn1c(=O)c2nn(C3CCCC3)nc2n(CCC)c1=O
[1]
  Ki: 13 µM
[2]
  Ratio: 10
[3]
  Ki: 1.3 µM

## Cn1c(=O)c2nn(C3CC4CCC3C4)nc2n(C)c1=O (centres undefined)
[1]
  Ki: 49 µM
[2]
  Ratio: 1.6
[3]
  Ki: 31 µM

## Cn1c(=O)c2nn(C3CCCC3)nc2n(C)c1=O
[1]
  Ki: 58 µM
[2]
  Ratio: 0.5
[3]
  Ki: 110 µM

## CCCn1c(=O)c2c(nnn2C2CCCCC2O)n(CCC)c1=O (centres undefined)
[1]
  Ki: 13.5 µM
[2]
  Ratio: 7.5
[3]
  Ki: 1.8 µM

## Cn1c(=O)c2c(nnn2C)n(C)c1=O
[5]
  Ki: Not Active

## Cn1c(=O)c2c(nnn2-c2ccc(Cl)cc2N)n(C)c1=O
[3]
  Ki: 14 µM

## Cn1c(=O)c2nn[nH]c2n(C)c1=O
[5]
  Ki: Not Active

## CCCn1c(=O)c2nn(C3CCCCC3)nc2n(CCC)c1=O
[1]
  Ki: 21.7 µM
[2]
  Ratio: 13
[3]
  Ki: 1.6 µM

## CCCn1c(=O)c2nn(-c3ccc(Cl)cc3N)nc2n(CCC)c1=O
[3]
  Ki: 1.5 µM

## Cn1nc2c(=O)n(C)c(=O)n(C)c2n1
[5]
  Ki: Not Active
[1]
  Ki: 52.8 µM

## CCCn1c(=O)c2c(nnn2-c2ccc(Cl)cc2N)n(CCC)c1=O
[3]
  Ki: 44 µM

## Cn1c(=O)c2c(nnn2C2CCCCC2O)n(C)c1=O (centres undefined)
[3]
  Ki: 114 µM

## Cn1c(=O)c2c(nnn2C2CCCCC2)n(C)c1=O
[1]
  Ki: 8.4 µM
[2]
  Ratio: 0.36
[3]
  Ki: 23 µM

## CCCn1c(=O)c2c(nnn2C2CCCCC2)n(CCC)c1=O
[3]
  Ki: 1.1 µM

## Cn1c(=O)c2c(ncn2C)n(C)c1=O [CAFFEINE]
[3]
  Ki: 29 µM
